Measured values taken from publication PMC3831659 (European journal of medicinal chemistry, 2013).

Tests used:
[1] = system: Vero cells; test: Cytotoxicity for Vero cells; format: cell-based
[2] = system: Toxoplasma gondii (tachyzoites); test: T. gondii tachyzoites growth assay; format: cell-based; conditions: tachyzoites expressing red fluorescent protein in hTERT cells
In short: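 hTERT host cells grown in high-glucose DMEM with 1% fetal bovine serum, 2 mM glutamine and 1 mM pyruvate at 37 °C in humid 5% CO2. They were inoculated with 4 × 10⁴ RFP-expressing tachyzoites/well in the same medium. Plates were incubated at 37 °C and read daily through covered lids, bottom fluorescence ex 544/em 590 nm. EC50 was fitted as I = Imax·C/(EC50 + C), with Imax = 100%.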

[3] = system: T. cruzi (amastigotes); conditions: clinically more relevant form of T. cruzi; cited from earlier work
[4] = system: epimastigotes (EP strain); conditions: ergosterol and its 24-ethyl analogue; cited from earlier work
[5] = system: Trypanosoma cruzi; conditions: protection not as efficient as ketoconazole (positive control); cited from earlier work

Compound | Cytotoxicity on Vero cells ED50 ([1]; Alamar Blue assay) [µM] | Toxoplasma gondii (tachyzoites) ED50 [2] | further results
O=[N+]([O-])c1cccc(Oc2ccc(OCCOC3CCCCO3)cc2)c1 (stereo not drawn) [Compound 10, 4-(3-Nitrophenoxy)phenoxyethyl Tetrahydro-2H-pyran-2-yl Ether] | > 50 | – | –
N#CSCCOc1ccc(Oc2cccc([N+](=O)[O-])c2)cc1 [Compound 13, 4-(3-Nitrophenoxy)phenoxyethyl Thiocyanate] | > 50 | – | –
COc1ccc(Oc2ccc(OCCSC#N)cc2)cc1 [Compound 21, 4-(4-Methoxyphenoxy)phenoxyethyl Thiocyanate] | > 100 | – | –
COc1cccc(Oc2ccc(OCCSC#N)cc2)c1 [Compound 22, 4-(3-Methoxyphenoxy)phenoxyethyl Thiocyanate] | > 50 | 6.7 ± 3.1 µM | –
c1cncc(Oc2ccc(OCCOC3CCCCO3)cc2)c1 (stereo not drawn) [Compound 25, 4-(Pyridin-3-yloxy)phenoxyethyl Tetrahydro-2H-pyran-2-yl Ether] | > 50 | vanishing antiparasitic activity | –
N#CSCCOc1ccc(Oc2cccnc2)cc1 [Compound 28, 4-(Pyridin-3-yloxy)phenoxyethyl Thiocyanate] | > 50 | 7.5 ± 0.8 µM | –
N#CSCCOc1cccc(Oc2ccccc2)c1 [Compound 36, 3-Phenoxyphenoxyethyl Thiocyanate] | > 50 | – | –
COc1ccc(Oc2cccc(OCCSC#N)c2)cc1 [Compound 37, 3-(4-Methoxyphenoxy)phenoxyethyl Thiocyanate] | > 50 | – | –
N#CSCCOc1ccc(Oc2ccccc2)cc1 [WC-9, 4-Phenoxyphenoxyethyl thiocyanate] | – | – | Cytotoxicity on Vero cells ED50 ([1]; African green monkey): > 50 µM; IC50 against T. cruzi amastigotes [3]: low nanomolar range; depletion of parasite endogenous sterols [4]: almost complete disappearance of the parasite sterols; effect on parasitemia in murine models of Chagas disease [5]: able to impair parasitemia
